ChEMBL document CHEMBL1133421, “Novel peptidomimetic hematoregulatory compounds” (2000)

Test system: Murine stromal cell line
Assay: In vitro ability to induce a hematopoietic synergistic factor from a murine stromal cell line at 0.10 ug/mL; Not Detected
Format: functional, cell-based
Conditions: Mus musculus
Method in brief: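 Murine stromal cell line C6.4 exposed to test compounds at 0.10, 1.0 and 10.0 µg/mL. Stromal supernatants then assayed for induced hematopoietic synergistic factor (HSF) activity in a murine bone marrow CFU-GM colony assay. Reference peptide included in every assay at 1.0 µg/mL as positive control.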

## O=C(CCNC(=O)[C@H](CO)NC(=O)c1ccc[nH]1)Nc1ccc(NC(=O)CCNC(=O)[C@H](CO)NC(=O)c2ccc[nH]2)cc1
  HSF release: Not detected
